Data taken from PMC5305809 (ACS chemical biology, 2016).

How the values were obtained:
HDAC8 = target: T1, HDAC8 (Homo sapiens, UniProt Q9BY41); assay: HDAC8 kinetics assay on H3K9 acyl peptides; assay type: biochemical; settings: for kcat/Km: from slope of linear plot where kcat ND
T1 sequence (Q9BY41 1-377): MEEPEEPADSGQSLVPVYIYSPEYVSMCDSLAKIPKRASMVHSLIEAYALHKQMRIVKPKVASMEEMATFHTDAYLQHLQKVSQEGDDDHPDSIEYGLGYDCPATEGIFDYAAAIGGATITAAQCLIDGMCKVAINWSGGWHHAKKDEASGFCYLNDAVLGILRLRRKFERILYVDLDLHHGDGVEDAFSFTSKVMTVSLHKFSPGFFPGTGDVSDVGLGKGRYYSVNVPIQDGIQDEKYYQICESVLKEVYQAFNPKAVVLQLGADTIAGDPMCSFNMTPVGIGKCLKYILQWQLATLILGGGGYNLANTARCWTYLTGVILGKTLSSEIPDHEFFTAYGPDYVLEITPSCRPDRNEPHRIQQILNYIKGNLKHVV

MDA-MB 231 cells = assay: Global fatty acylation by metabolic labeling; assay type: cell-based
Procedure, shortened: (§1)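 Cells grown in DMEM with 10% FBS at 37 °C, 5% CO2. They were pretreated with test compound or DMSO, then cultured with Alk12, an alkyne myristic acid analogue, for metabolic labeling. Labeled proteins were clicked to BODIPY-azide and precipitated. Cysteine acylation was removed with 0.5 M hydroxylamine pH 8.0 at 95 °C for 7 min. Read-out was in-gel fluorescence after SDS-PAGE.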

HEK-293T cells = assay: Global fatty acylation by metabolic labeling; assay type: cell-based, human
Procedure, shortened: as §1

HeLa cells = assay: Global fatty acylation by metabolic labeling; assay type: cell-based
Procedure, shortened: as §1

Jurkat cells [1] = assay: Western blot for global protein lysine acetylation; assay type: cell-based; settings: Jurkat cells treated with 25 μM HDAC inhibitor
Procedure, shortened: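 Jurkat cells in RPMI 1640 with 10% FBS, exposed to test compound (25 μM) for 15 hrs. Cells lysed in 4% SDS buffer with protease inhibitor cocktail and nuclease, protein quantified by BCA.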

Jurkat cells [2] = assay: Global fatty acylation by metabolic labeling; assay type: cell-based; settings: 25 μM inhibitor, 15 hrs
[3] = recombinant HDAC8 from E. coli, 1 μM, 37 °C, 1 hr, pH 8, duplicate, ± S.D., SD
[4] = recombinant HDAC8 from E. coli, 1 μM, 37 °C, 1 hr, pH 8, duplicate, ± S.D.
[5] = recombinant HDAC8 from Sf9 insect cells

Compound	Km (HDAC8; [3]) [µM]	kcat (HDAC8; [3]) [S^−1]	global lysine acetylation level (Western blot) (Jurkat cells [1])	global protein lysine fatty acylation vs control (Alk12 labeling) (Jurkat cells [2])	Km (HDAC8; [4]) [µM]	also measured
KQTARKSTGGWW [Dodecanoyl H3K9]	69.5 ± 10.1	0.0123 ± 0.0013				
COc1ccc(Cn2ccc3ccc(C(=O)NO)cc32)cc1 [PCI-34051]			did not noticeably increase protein lysine acetylation	exhibited enhanced global protein lysine fatty acylation		fatty acylation vs DMSO control (Alk12 labeling) (MDA-MB 231 cells): slightly increased fatty acylation; fatty acylation vs DMSO control (Alk12 labeling) (HEK-293T cells): slightly increased fatty acylation; fatty acylation vs DMSO control (Alk12 labeling) (HeLa cells): slightly increased fatty acylation
KQTARKSTGGWW [Acetyl H3K9]					> 600	Km (HDAC8; [5]): > 300 µM; kcat/Km (HDAC8; [5]): 480.8 ^b S^−1.M^−1
KQTARKSTGGWW [Butyryl H3K9]					> 200	
KQTARKSTGGWW [Palmitoyl H3K9]	18.3 ± 7.4	0.0005 ± 0.00007				
Cc1[nH]c2ccccc2c1CCNCc1ccc(/C=C/C(=O)NO)cc1 [Panobinostat]			predominantly increased the acetylation of protein bands around 55 kDa	much lower than the control		
KQTARKSTGGWW [Myristoyl H3K9]	15.8 ± 5.1	0.0019 ± 0.0003			~16	demyristoylation catalytic efficiency relative to deacetylation (HDAC8; HDAC8 purified from Sf9 insect cells, myristoyl- vs acetyl-H3K9): > 2 times; Km (HDAC8; [5]): 60.5 µM; kcat (HDAC8; [5]): 0.0755 ^b S^−1; kcat/Km (HDAC8; [5]): 1,246 ^b S^−1.M^−1
KQTARKSTGGWW [Octanoyl H3K9]	146 ± 10.3	0.0202 ± 0.0005				
Nc1ccccc1NC(=O)c1ccc(CNc2nccc(-c3cccnc3)n2)cc1 [Mocetinostat]			did not noticeably increase protein lysine acetylation	only PCI-34051-treated Jurkat cells exhibited enhanced global protein lysine fatty acylation		
O=C(CCCCCCC(=O)Nc1ccccc1)NO [SAHA]			predominantly increased the acetylation of protein bands around 55 kDa	much lower than the control		
